Columns and labels:
[1] = target: T1, Amine oxidase [copper-containing] 3 (Homo sapiens) (UniProt Q16853); experiment: Inhibition of SSAO in human plasma assessed as reduction of H2O2 production from oxidative deamination of benzylamine at 10 uM preincubated for 2 hrs followed by substrate addition measured every 2 mins for 1 hr by amplex red reagent-based fluorescence assay relative to control
T1 sequence (whole entry): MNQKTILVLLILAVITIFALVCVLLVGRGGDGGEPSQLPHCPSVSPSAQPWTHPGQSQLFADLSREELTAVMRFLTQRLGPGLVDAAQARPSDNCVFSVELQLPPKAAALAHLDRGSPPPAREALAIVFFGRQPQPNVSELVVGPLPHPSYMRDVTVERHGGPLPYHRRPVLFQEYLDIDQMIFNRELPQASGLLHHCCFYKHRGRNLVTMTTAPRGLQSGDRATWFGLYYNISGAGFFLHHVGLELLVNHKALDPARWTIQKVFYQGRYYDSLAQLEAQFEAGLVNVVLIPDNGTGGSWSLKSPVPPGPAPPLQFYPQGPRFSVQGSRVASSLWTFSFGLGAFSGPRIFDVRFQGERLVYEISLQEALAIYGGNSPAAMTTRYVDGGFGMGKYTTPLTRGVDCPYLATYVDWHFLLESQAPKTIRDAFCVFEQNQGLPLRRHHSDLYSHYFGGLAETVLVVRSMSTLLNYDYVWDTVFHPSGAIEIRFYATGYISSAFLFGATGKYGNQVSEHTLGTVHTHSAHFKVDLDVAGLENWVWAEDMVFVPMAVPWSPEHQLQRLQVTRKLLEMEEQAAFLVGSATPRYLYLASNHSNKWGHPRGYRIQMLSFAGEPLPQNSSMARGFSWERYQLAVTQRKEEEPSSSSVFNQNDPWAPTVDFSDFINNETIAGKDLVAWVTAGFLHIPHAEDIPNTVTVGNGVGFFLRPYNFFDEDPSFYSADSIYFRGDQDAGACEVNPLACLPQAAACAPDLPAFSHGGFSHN
Summary of the method: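 Endogenous SSAO in human plasma was the enzyme source and benzylamine the substrate. After a 2 h preincubation with compound, percent inhibition was calculated relative to a vehicle control and to a control containing 1 μM of the known SSAO inhibitor PXS-4681A.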

[2] = target: T2, Diamine oxidase [copper-containing] (Homo sapiens) (UniProt P19801); experiment: Inhibition of recombinant human DAO assessed as reduction of H2O2 production from oxidative deamination of DAP at 10 uM preincubated for 2 hrs followed by substrate addition measured every 2 mins for 1 hr by amplex red reagent-based fluorescence assay
T2 sequence (whole entry): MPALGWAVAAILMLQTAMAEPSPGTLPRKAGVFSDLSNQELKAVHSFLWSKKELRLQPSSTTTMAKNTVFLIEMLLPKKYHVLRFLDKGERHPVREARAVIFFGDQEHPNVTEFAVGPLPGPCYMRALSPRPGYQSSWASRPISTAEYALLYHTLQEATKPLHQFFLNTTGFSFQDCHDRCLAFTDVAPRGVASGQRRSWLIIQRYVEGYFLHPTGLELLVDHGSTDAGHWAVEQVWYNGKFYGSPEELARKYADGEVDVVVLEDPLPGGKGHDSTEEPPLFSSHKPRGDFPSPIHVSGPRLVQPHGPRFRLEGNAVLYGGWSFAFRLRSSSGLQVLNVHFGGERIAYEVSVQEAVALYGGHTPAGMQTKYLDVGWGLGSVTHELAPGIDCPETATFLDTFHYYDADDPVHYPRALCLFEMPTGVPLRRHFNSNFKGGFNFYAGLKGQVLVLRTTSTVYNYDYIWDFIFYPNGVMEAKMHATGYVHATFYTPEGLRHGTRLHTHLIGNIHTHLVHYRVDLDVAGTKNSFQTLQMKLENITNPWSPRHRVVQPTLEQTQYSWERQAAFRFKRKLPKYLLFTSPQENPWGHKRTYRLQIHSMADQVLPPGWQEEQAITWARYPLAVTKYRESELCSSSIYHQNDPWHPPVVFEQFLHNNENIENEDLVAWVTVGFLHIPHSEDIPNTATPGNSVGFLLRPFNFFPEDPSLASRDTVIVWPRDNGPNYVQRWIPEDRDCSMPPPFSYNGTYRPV
Summary of the method: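 Purified recombinant human DAO was preincubated with compound for 2 h and DAP used as substrate. Percent inhibition was calculated against vehicle and enzyme-free controls.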

[3] = Cmax in C57BL/6 mouse plasma at 30 mg/kg, po by LC-MS/MS analysis; type: ADME, organism-based; design: dose 30 mg/kg, route oral
Summary of the method: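 Normal C57BL/6 mice, n = 3 per time point, received a single oral 30 mg/kg dose formulated in 0.5% methylcellulose.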

Mus musculus = experiment: Toxicity in C57BL/6 mouse assessed as body weight loss at 3 to 60 mg/kg, po qd administered 15 days starting 1 day prior to bleomycin instillation; type: organism-based; details: in vivo
MAO-B = target: T3, MAO-B (Homo sapiens, UniProt P27338); experiment: Inhibition of recombinant human MAO-B assessed as reduction of H2O2 production from oxidative deamination of benzylamine at 10 uM preincubated for 2 hrs followed by substrate addition; details: probe benzylamine
T3 sequence (P27338 whole entry): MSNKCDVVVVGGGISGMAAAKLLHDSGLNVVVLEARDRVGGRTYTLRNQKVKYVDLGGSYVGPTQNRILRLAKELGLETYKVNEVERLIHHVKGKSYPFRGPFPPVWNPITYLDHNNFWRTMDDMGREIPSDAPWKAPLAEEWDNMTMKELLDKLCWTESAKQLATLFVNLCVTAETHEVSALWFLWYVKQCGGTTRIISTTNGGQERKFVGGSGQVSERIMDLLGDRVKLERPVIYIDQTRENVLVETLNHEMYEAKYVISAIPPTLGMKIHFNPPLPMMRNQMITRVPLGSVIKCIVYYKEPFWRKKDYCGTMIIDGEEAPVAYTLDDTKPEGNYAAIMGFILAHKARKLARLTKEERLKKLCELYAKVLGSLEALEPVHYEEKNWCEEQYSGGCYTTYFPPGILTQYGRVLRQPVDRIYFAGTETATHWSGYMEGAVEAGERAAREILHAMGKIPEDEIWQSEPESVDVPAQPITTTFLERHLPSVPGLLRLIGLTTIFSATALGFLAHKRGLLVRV
Summary of the method: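 Purified recombinant human MAO-A (tyramine substrate) or MAO-B (benzylamine substrate) was preincubated with compound for 2 h. Percent inhibition was calculated against vehicle and enzyme-free controls.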

With `Cl.NCc1cc(Oc2cccc(C(=O)N3C[C@@H](O)[C@H](F)C3)c2)nc(C(F)(F)F)c1` (racemic) the inhibition [1] was 16%, the inhibition [2] was < 10% and the Cmax [3] was 3.09 µM. For the same molecule, the Activity (Mus musculus) was < 5% and the inhibition at 2 h, 10 µM (MAO-B) was < 10%.
